≈ marks a conversion by molar mass, not a printed value.
Tests used:
Escherichia coli [1] = experiment: Antibacterial activity against aminoglycoside-susceptible Escherichia coli ATCC 25922 after 12 to 18 hrs; assay type: functional
In short: (§1)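 Broth microdilution. Bacterial suspension adjusted with broth to absorbance 0.08–0.1 at 625 nm, diluted further in broth, and mixed in wells with 2-fold serial dilutions of compound. Plates incubated at 35°C for 12–18 h. MIC is the lowest concentration inhibiting growth; each determination repeated at least three times.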

Staphylococcus aureus = experiment: Antibacterial activity against aminoglycoside-susceptible Staphylococcus aureus ATCC 25923 after 12 to 18 hrs; assay type: functional; in short: as §1
Escherichia coli [2] = experiment: Antibacterial activity against aminoglycoside-susceptible Escherichia coli TG1 after 12 to 18 hrs; assay type: functional; in short: as §1
Escherichia coli [3] = experiment: Antibacterial activity against Escherichia coli TG1 pSF815 plasmid encoded for AAC(6')/APH(2') after 12 to 18 hrs; assay type: functional; in short: as §1
Escherichia coli [4] = experiment: Antibacterial activity against Escherichia coli TG1 pTZ19U-3 plasmid encoded for APH(3')-1 after 12 to 18 hrs; assay type: functional; in short: as §1
Enterococcus [5] = experiment: Activity of Enterococcus APH(3')-3a
Enterococcus [6] = experiment: Ratio of kcat to Km of Enterococcus APH(3')-3a
Escherichia coli [7] = experiment: Antibacterial activity against Escherichia coli TG1 pET28a plasmid encoded for APH(3')-3a after 12 to 18 hrs; assay type: functional; in short: as §1

SMILES	MIC (Escherichia coli [1]) [µg/mL]	MIC (Staphylococcus aureus) [µg/mL]	MIC (Escherichia coli [2]) [µg/mL]	MIC (Escherichia coli [3]) [µg/mL]	MIC (Escherichia coli [4]) [µg/mL]	Km (Enterococcus [5]) [µM]	Vmax (Enterococcus [5]) [µmol/min/mg]	kcat (Enterococcus [5]) [s⁻¹]	kcat/Km (Enterococcus [6]) [×10⁴ /M/s]	MIC (Escherichia coli [7]) [µg/mL]
NC[C@@H]1O[C@H](O[C@H]2[C@@H](O)[C@H](O[C@@H]3[C@@H](O)[C@H](N)C[C@H](N)[C@H]3O[C@H]3O[C@H](CN)[C@@H](O)[C@H](O)[C@H]3N)O[C@@H]2Cn2cc(CNC(=O)c3cc(-c4ccccc4)nc4ccccc34)nn2)[C@H](N)[C@@H](O)[C@@H]1O	32 (≈ 34.6 µM)	8 (≈ 8.64 µM)	8 (≈ 8.64 µM)	32 (≈ 34.6 µM)	500 (≈ 540 µM)	410	0.3	0.15	0.037	16 (≈ 17.3 µM)
NC[C@@H]1O[C@@H](O[C@H]2[C@H](O)[C@@H](O[C@H]3O[C@H](CO)[C@@H](O)[C@H](N)[C@H]3O)[C@H](N)C[C@@H]2N)[C@@H](O)[C@H](O)[C@H]1O [KANAMYCIN A]						8.2	6.96	3.48	42.4	125 (≈ 258 µM)
NC[C@@H]1O[C@H](O[C@H]2[C@@H](O)[C@H](O[C@@H]3[C@@H](O)[C@H](N)C[C@H](N)[C@H]3O[C@H]3O[C@H](CN)[C@@H](O)[C@H](O)[C@H]3N)O[C@@H]2Cn2cc(CNC(=O)[C@@H]3CCCN3)nn2)[C@H](N)[C@@H](O)[C@@H]1O	16 (≈ 20.2 µM)	2 (≈ 2.53 µM)	16 (≈ 20.2 µM)	16 (≈ 20.2 µM)	≥ 2000	175	0.4	0.2	0.14	64 (≈ 80.8 µM)
NC[C@@H]1O[C@H](O[C@H]2[C@@H](O)[C@H](O[C@@H]3[C@@H](O)[C@H](N)C[C@H](N)[C@H]3O[C@H]3O[C@H](CN)[C@@H](O)[C@H](O)[C@H]3N)O[C@@H]2CNC(=O)[C@@H](N)Cc2c[nH]c3ccccc23)[C@H](N)[C@@H](O)[C@@H]1O	16 (≈ 20 µM)	2 (≈ 2.5 µM)	8 (≈ 10 µM)	16 (≈ 20 µM)	≥ 2000	322	0.57	0.29	0.1	64 (≈ 80 µM)
NC[C@@H]1O[C@H](O[C@H]2[C@@H](O)[C@H](O[C@@H]3[C@@H](O)[C@H](N)C[C@H](N)[C@H]3O[C@H]3O[C@H](CN)[C@@H](O)[C@H](O)[C@H]3N)O[C@@H]2CNC(=O)CCC(=O)O)[C@H](N)[C@@H](O)[C@@H]1O	64 (≈ 89.7 µM)	8 (≈ 11.2 µM)	32 (≈ 44.8 µM)	64 (≈ 89.7 µM)	≥ 2000	53	0.86	0.43	0.81	250 (≈ 350 µM)
C[C@@H](N)C(=O)NC[C@H]1O[C@@H](O[C@@H]2[C@@H](O)[C@H](N)C[C@H](N)[C@H]2O[C@H]2O[C@H](CN)[C@@H](O)[C@H](O)[C@H]2N)[C@H](O)[C@@H]1O[C@H]1O[C@@H](CN)[C@@H](O)[C@H](O)[C@H]1N	16 (≈ 23.4 µM)	1 (≈ 1.46 µM)	16 (≈ 23.4 µM)	16 (≈ 23.4 µM)	≥ 2000	63	0.82	0.41	0.65	64 (≈ 93.5 µM)

More lines, in order of falling MIC (Escherichia coli [1]), values ahead:

MIC (Escherichia coli [1]) [µg/mL]	MIC (Staphylococcus aureus) [µg/mL]	MIC (Escherichia coli [2]) [µg/mL]	MIC (Escherichia coli [3]) [µg/mL]	MIC (Escherichia coli [4]) [µg/mL]	Km (Enterococcus [5]) [µM]	Vmax (Enterococcus [5]) [µmol/min/mg]	kcat (Enterococcus [5]) [s⁻¹]	kcat/Km (Enterococcus [6]) [×10⁴ /M/s]	MIC (Escherichia coli [7]) [µg/mL]	SMILES
16 (≈ 22 µM)	4 (≈ 5.51 µM)	8 (≈ 11 µM)	16 (≈ 22 µM)	≥ 2000	48	0.95	0.48	1	64 (≈ 88.2 µM)	CCCCCCC(=O)NC[C@H]1O[C@@H](O[C@@H]2[C@@H](O)[C@H](N)C[C@H](N)[C@H]2O[C@H]2O[C@H](CN)[C@@H](O)[C@H](O)[C@H]2N)[C@H](O)[C@@H]1O[C@H]1O[C@@H](CN)[C@@H](O)[C@H](O)[C@H]1N
16 (≈ 22.5 µM)	0.5 (≈ 0.703 µM)	16 (≈ 22.5 µM)	16 (≈ 22.5 µM)	≥ 2000	80	0.63	0.32	0.4	64 (≈ 90 µM)	NC[C@@H]1O[C@H](O[C@H]2[C@@H](O)[C@H](O[C@@H]3[C@@H](O)[C@H](N)C[C@H](N)[C@H]3O[C@H]3O[C@H](CN)[C@@H](O)[C@H](O)[C@H]3N)O[C@@H]2CNC(=O)[C@@H]2CCCN2)[C@H](N)[C@@H](O)[C@@H]1O
8 (≈ 10.7 µM)	2 (≈ 2.67 µM)	16 (≈ 21.4 µM)	16 (≈ 21.4 µM)	≥ 2000	150	0.54	0.27	0.18	125 (≈ 167 µM)	NC[C@@H]1O[C@H](O[C@H]2[C@@H](O)[C@H](O[C@@H]3[C@@H](O)[C@H](N)C[C@H](N)[C@H]3O[C@H]3O[C@H](CN)[C@@H](O)[C@H](O)[C@H]3N)O[C@@H]2Cn2cc(C3CCCCN3)nn2)[C@H](N)[C@@H](O)[C@@H]1O (stereo not given in full)
8 (≈ 9.47 µM)	4 (≈ 4.73 µM)	8 (≈ 9.47 µM)	16 (≈ 18.9 µM)	≥ 2000	400	0.38	0.19	0.048	32 (≈ 37.9 µM)	NC[C@@H]1O[C@H](O[C@H]2[C@@H](O)[C@H](O[C@@H]3[C@@H](O)[C@H](N)C[C@H](N)[C@H]3O[C@H]3O[C@H](CN)[C@@H](O)[C@H](O)[C@H]3N)O[C@@H]2CNC(=O)c2cc(-c3ccccc3)nc3ccccc23)[C@H](N)[C@@H](O)[C@@H]1O
8 (≈ 11.7 µM)	0.5 (≈ 0.73 µM)	8 (≈ 11.7 µM)	16 (≈ 23.4 µM)	≥ 2000	60	0.9	0.45	0.75	64 (≈ 93.5 µM)	C[C@H](N)C(=O)NC[C@H]1O[C@@H](O[C@@H]2[C@@H](O)[C@H](N)C[C@H](N)[C@H]2O[C@H]2O[C@H](CN)[C@@H](O)[C@H](O)[C@H]2N)[C@H](O)[C@@H]1O[C@H]1O[C@@H](CN)[C@@H](O)[C@H](O)[C@H]1N
8 (≈ 11.2 µM)	1 (≈ 1.4 µM)	16 (≈ 22.4 µM)	16 (≈ 22.4 µM)	≥ 2000	50	0.93	0.47	0.94	125 (≈ 175 µM)	NCC[C@H](O)C(=O)NC[C@H]1O[C@@H](O[C@@H]2[C@@H](O)[C@H](N)C[C@H](N)[C@H]2O[C@H]2O[C@H](CN)[C@@H](O)[C@H](O)[C@H]2N)[C@H](O)[C@@H]1O[C@H]1O[C@@H](CN)[C@@H](O)[C@H](O)[C@H]1N
8 (≈ 11.1 µM)	2 (≈ 2.77 µM)	8 (≈ 11.1 µM)	16 (≈ 22.1 µM)	≥ 2000	120	0.65	0.33	0.28	64 (≈ 88.5 µM)	CN(C)Cc1cn(C[C@H]2O[C@@H](O[C@@H]3[C@@H](O)[C@H](N)C[C@H](N)[C@H]3O[C@H]3O[C@H](CN)[C@@H](O)[C@H](O)[C@H]3N)[C@H](O)[C@@H]2O[C@H]2O[C@@H](CN)[C@@H](O)[C@H](O)[C@H]2N)nn1
8 (≈ 11.3 µM)	0.5 (≈ 0.703 µM)	8 (≈ 11.3 µM)	16 (≈ 22.5 µM)	≥ 2000	70	0.72	0.36	0.51	64 (≈ 90 µM)	NC[C@@H]1O[C@H](O[C@H]2[C@@H](O)[C@H](O[C@@H]3[C@@H](O)[C@H](N)C[C@H](N)[C@H]3O[C@H]3O[C@H](CN)[C@@H](O)[C@H](O)[C@H]3N)O[C@@H]2CNC(=O)[C@H]2CCCN2)[C@H](N)[C@@H](O)[C@@H]1O

— ChEMBL document CHEMBL1140232, “Surprising alteration of antibacterial activity of 5"-modified neomycin against resistant bacteria” (2008)
